From ChEMBL document CHEMBL5329156, “Discovery and development of novel substituted monohydrazides as potent antifungal agents” (RSC Med Chem, 2023)
In brackets after ≈: the same amount, converted by molar mass. Activity calls are given as the source filed them. The rule behind the calls is not given here.

Assays:
[Candida] haemuloni [1] = Antifungal activity against Candida haemulonii AR Bank # 393 assessed as fungal growth inhibition by double dilution method; assay type: functional; conditions: Candidozyma haemuli
Outline: (§1)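 Broth microdilution after CLSI M27-A3/M38-A2 with minor changes. Single colony grown overnight in YPD at 35 °C, 200 rpm. Compound final range 0.06-31.3 µg/mL; incubated 48 h at 35 °C.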

J774.A1 = assay: Cytotoxicity against J774A.1 cells assessed as reduction in cell viability at 31.3 microg/ml; assay type: toxicity, cell-based; conditions: mouse, dose 31.3 µg/ml
Outline: (§2)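 Cells in DMEM with 10% FBS and 1% Pen/Strep, seeded at 10,000 cells/well and held overnight at 37 °C, 5% CO2. Compounds added at final 31.3-0.12 µg/mL (0.05% DMSO vehicle) for 24 h. Resazurin then added for 6 h; fluorescence read at ex 560/em 590. Triton X-100 1% as positive control; values normalized to vehicle. Run in quadruplicate.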

[Candida] auris [2] = Antifungal activity against Candida auris AR Bank # 381 assessed as fungal growth inhibition by double dilution method; assay type: functional; conditions: Candidozyma auris; outline: as §1
Kodamaea ohmeri = assay: Antifungal activity against Kodamaea ohmeri AR Bank # 396 assessed as fungal growth inhibition by double dilution method; assay type: functional; outline: as §1
Aspergillus terreus = assay: Antifungal activity against Aspergillus terreus ATCC MYA-3633 assessed as fungal growth inhibition by double dilution method; assay type: functional
Pichia kudriavzevii [3] = assay: Antifungal activity against Pichia kudriavzevii AR Bank # 397 assessed as fungal growth inhibition by double dilution method; assay type: functional; outline: as §1
Candida albicans [4] = assay: Antibiofilm activity against Candida albicans ATCC 10231 assessed as reduction in biofilm production at 1.96 to 3.9 microg/ml by biofilm formation assay; assay type: functional, organism-based; conditions: dose 1.96-3.9 µg/ml
Candida albicans [5] = assay: Antifungal activity against itraconazole/fluconazole resistant Candida albicans ATCC 90819 assessed as fungal growth inhibition by double dilution method; assay type: functional
Outline: (§3)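 Broth microdilution after CLSI M27-A3/M38-A2 with minor modifications. A single colony was grown overnight in YPD at 35 °C with shaking at 200 rpm. Cells were mixed 1:1 with compound (final 0.06-31.3 µg/mL, from DMSO stocks) and incubated 48 h at 35 °C.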

Candida duobushaemulonii [6] = assay: Antifungal activity against Candida duobushaemulonii AR Bank # 392 assessed as fungal growth inhibition by double dilution method; assay type: functional; conditions: Candidozyma duobushaemuli; outline: as §1
Candida albicans [7] = assay: Antifungal activity against itraconazole/fluconazole resistant Candida albicans ATCC MYA-1003 assessed as fungal growth inhibition by double dilution method; assay type: functional; outline: as §3
Aspergillus flavus = assay: Antifungal activity against Aspergillus flavus ATCC MYA-3631 assessed as fungal growth inhibition by double dilution method; assay type: functional
[Candida] auris [8] = Antifungal activity against Candida auris AR Bank # 386 assessed as fungal growth inhibition by double dilution method; assay type: functional; conditions: Candidozyma auris; outline: as §1
HEK293 = assay: Cytotoxicity against human HEK-293 cells assessed as reduction in cell viability at 31.3 microg/ml; assay type: toxicity, cell-based; conditions: dose 31.3 µg/ml; outline: as §2
Candida albicans [9] = assay: Antibiofilm activity against Candida albicans ATCC 10231 assessed as reduction in preformed biofilm production by biofilm formation assay; assay type: functional, organism-based
Outline: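 After PBS washes, XTT 0.5 mg/mL with 1 µM menadione added, 3 h at 37 °C in the dark; absorbance read at 450 nm.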

Candida albicans [10] = assay: Antifungal activity against Candida albicans ATCC 10231 assessed as fungal growth inhibition by double dilution method; assay type: functional; outline: as §1
Saccharomyces cerevisiae [11] = assay: Antifungal activity against Saccharomyces cerevisiae AR Bank # 399 assessed as fungal growth inhibition by double dilution method; assay type: functional; outline: as §1
[Candida] auris [12] = Antifungal activity against Candida auris AR Bank # 384 assessed as fungal growth inhibition by double dilution method; assay type: functional; conditions: Candidozyma auris; outline: as §1
Nakaseomyces glabratus [13] = assay: Antifungal activity against Candida glabrata ATCC 2001 assessed as fungal growth inhibition by double dilution method; assay type: functional; outline: as §1
Aspergillus nidulans = assay: Antifungal activity against Aspergillus nidulans ATCC 38163 assessed as fungal growth inhibition by double dilution method; assay type: functional
[Candida] auris [14] = Antifungal activity against Candida auris AR Bank # 0384 assessed as fungal growth inhibition by double dilution method; assay type: functional; conditions: Candidozyma auris; outline: as §1
Candida duobushaemulonii [15] = assay: Antifungal activity against Candida duobushaemulonii AR Bank # 394 assessed as fungal growth inhibition by double dilution method; assay type: functional; conditions: Candidozyma duobushaemuli; outline: as §1
Pichia kudriavzevii [16] = assay: Antifungal activity against Pichia kudriavzevii ATCC 6258 assessed as fungal growth inhibition by double dilution method; assay type: functional; outline: as §1
Candida albicans [17] = assay: Antifungal activity against itraconazole/fluconazole resistant Candida albicans ATCC MYA-1237 assessed as fungal growth inhibition by double dilution method; assay type: functional; outline: as §3
[Candida] auris [18] = Antifungal activity against Candida auris AR Bank # 387 assessed as fungal growth inhibition by double dilution method; assay type: functional; conditions: Candidozyma auris; outline: as §1
[Candida] auris [19] = Antifungal activity against Candida auris AR Bank # 382 assessed as fungal growth inhibition by double dilution method; assay type: functional; conditions: Candidozyma auris; outline: as §1
[Candida] auris [20] = Antifungal activity against Candida auris AR Bank # 0390 assessed as fungal growth inhibition by double dilution method; assay type: functional; conditions: Candidozyma auris; outline: as §1
HepG2 = assay: Cytotoxicity against human HepG2 cells assessed as reduction in cell viability upto 31.3 microg/ml; assay type: toxicity, cell-based; conditions: dose < 31.3 µg/ml; outline: as §2
Clavispora lusitaniae = assay: Antifungal activity against Clavispora lusitaniae AR Bank # 398 assessed as fungal growth inhibition by double dilution method; assay type: functional; outline: as §1
Candida duobushaemulonii [21] = assay: Antifungal activity against Candida duobushaemulonii AR Bank # 391 assessed as fungal growth inhibition by double dilution method; assay type: functional; conditions: Candidozyma duobushaemuli; outline: as §1
Candida albicans [22] = assay: Antifungal activity against Candida albicans ATCC 64124 assessed as fungal growth inhibition by double dilution method; assay type: functional; outline: as §3
[Candida] auris [23] = Antifungal activity against Candida auris AR Bank # 389 assessed as fungal growth inhibition by double dilution method; assay type: functional; conditions: Candidozyma auris; outline: as §1
[Candida] haemuloni [24] = Antifungal activity against Candida haemulonii AR Bank # 395 assessed as fungal growth inhibition by double dilution method; assay type: functional; conditions: Candidozyma haemuli; outline: as §1
Nakaseomyces glabratus [25] = assay: Antifungal activity against Candida glabrata ATCC 22019 assessed as fungal growth inhibition by double dilution method; assay type: functional; outline: as §1
[Candida] auris [26] = Antifungal activity against Candida auris AR Bank # 388 assessed as fungal growth inhibition by double dilution method; assay type: functional; conditions: Candidozyma auris; outline: as §1
Aspergillus fumigatus [27] = assay: Antifungal activity against Aspergillus fumigatus NRRL 5109 assessed as fungal growth inhibition by double dilution method; assay type: functional
Cryptococcus neoformans = assay: Antifungal activity against Cryptococcus neoformans ATCC MYA-895 assessed as fungal growth inhibition by double dilution method; assay type: functional; outline: as §1
[Candida] auris [28] = Antifungal activity against Candida auris AR Bank # 390 assessed as fungal growth inhibition by double dilution method; assay type: functional; conditions: Candidozyma auris; outline: as §1
Candida albicans [29] = assay: Antifungal activity against itraconazole/fluconazole susceptible Candida albicans ATCC MYA-2310 assessed as fungal growth inhibition by double dilution method; assay type: functional; outline: as §3
[Candida] auris [30] = Antifungal activity against Candida auris AR Bank # 383 assessed as fungal growth inhibition by double dilution method; assay type: functional; conditions: Candidozyma auris; outline: as §1
Candida albicans [31] = assay: Antifungal activity against itraconazole/fluconazole susceptible Candida albicans ATCC MYA-2876 assessed as fungal growth inhibition by double dilution method; assay type: functional; outline: as §3
[Candida] auris [32] = Antifungal activity against Candida auris AR Bank # 385 assessed as fungal growth inhibition by double dilution method; assay type: functional; conditions: Candidozyma auris; outline: as §1
Aspergillus fumigatus [33] = assay: Antifungal activity against Aspergillus fumigatus NRRL 163 assessed as fungal growth inhibition by double dilution method; assay type: functional
Candida albicans [34] = assay: Antifungal activity against Candida albicans ATCC 10231 assessed as fungal growth inhibition by time kill studies; assay type: functional, organism-based
Outline: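 Overnight YPD culture (35 °C, 200 rpm) diluted in RPMI 1640 to ~1×10⁵ CFU/mL. […] Samples at 0, 3, 6, 9, 12, 18 and 24 h were 10-fold diluted and plated on PDA; colonies counted after 48 h at 35 °C. Run in duplicate.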

Saccharomyces cerevisiae [35] = assay: Antifungal activity against Saccharomyces cerevisiae AR Bank # 400 assessed as fungal growth inhibition by double dilution method; assay type: functional; outline: as §1
Aspergillus fumigatus [36] = assay: Antifungal activity against Aspergillus fumigatus NRRL 6113 assessed as fungal growth inhibition by double dilution method; assay type: functional

O=C(NNc1cccc(Cl)c1)c1ccccn1
MIC ([Candida] haemuloni [1]): 0.12 µg/mL (≈ 0.484 µM) | Activity (J774.A1): Non-Toxic | MIC ([Candida] auris [2]): 0.98 µg/mL (≈ 3.96 µM) | MIC (Kodamaea ohmeri): 0.12 µg/mL (≈ 0.484 µM) | MIC (Aspergillus terreus): 0.98 µg/mL (≈ 3.96 µM) | MIC (Pichia kudriavzevii [3]): 0.12 µg/mL (≈ 0.484 µM) | Activity (Candida albicans [4]): Active | MIC (Candida albicans [5]): 0.49 µg/mL (≈ 1.98 µM) | MIC (Candida duobushaemulonii [6]): 0.24 µg/mL (≈ 0.969 µM) | MIC (Candida albicans [7]): 0.49 µg/mL (≈ 1.98 µM) | MIC (Aspergillus flavus): > 31.3 µg/mL | MIC ([Candida] auris [8]): 0.24 µg/mL (≈ 0.969 µM) | Activity (HEK293): Non-Toxic | Activity (Candida albicans [9]): inactive | MIC (Candida albicans [10]): 0.12 µg/mL (≈ 0.484 µM) | MIC (Saccharomyces cerevisiae [11]): 0.98 µg/mL (≈ 3.96 µM) | MIC ([Candida] auris [12]): 0.98 µg/mL (≈ 3.96 µM) | MIC (Nakaseomyces glabratus [13]): 1.95 µg/mL (≈ 7.87 µM) | MIC (Aspergillus nidulans): 0.24 µg/mL (≈ 0.969 µM) | MIC ([Candida] auris [14]): 0.98 µg/mL (≈ 3.96 µM) | MIC (Candida duobushaemulonii [15]): 12 µg/mL (≈ 48.4 µM) | MIC (Pichia kudriavzevii [16]): 0.49 µg/mL (≈ 1.98 µM) | MIC (Candida albicans [17]): 0.98 µg/mL (≈ 3.96 µM) | MIC ([Candida] auris [18]): 0.49 µg/mL (≈ 1.98 µM) | MIC ([Candida] auris [19]): 0.49 µg/mL (≈ 1.98 µM) | MIC ([Candida] auris [20]): 0.98 µg/mL (≈ 3.96 µM) | Activity (HepG2): Non-Toxic | MIC (Clavispora lusitaniae): 0.98 µg/mL (≈ 3.96 µM) | MIC (Candida duobushaemulonii [21]): 0.24 µg/mL (≈ 0.969 µM) | MIC (Candida albicans [22]): 0.98 µg/mL (≈ 3.96 µM) | MIC ([Candida] auris [23]): 0.49 µg/mL (≈ 1.98 µM) | MIC ([Candida] haemuloni [24]): ≤ 0.06 µg/mL | MIC (Nakaseomyces glabratus [25]): 1.95 µg/mL (≈ 7.87 µM) | MIC ([Candida] auris [26]): 0.49 µg/mL (≈ 1.98 µM) | MIC (Aspergillus fumigatus [27]): > 31.3 µg/mL | MIC (Cryptococcus neoformans): 0.12 µg/mL (≈ 0.484 µM) | MIC ([Candida] auris [28]): 0.49 µg/mL (≈ 1.98 µM) | MIC (Candida albicans [29]): 0.98 µg/mL (≈ 3.96 µM) | MIC ([Candida] auris [30]): 0.49 µg/mL (≈ 1.98 µM) | MIC (Candida albicans [31]): 0.98 µg/mL (≈ 3.96 µM) | MIC ([Candida] auris [32]): 0.49 µg/mL (≈ 1.98 µM) | MIC (Aspergillus fumigatus [33]): > 31.3 µg/mL | Activity (Candida albicans [34]): Dose-Dependent Effect | MIC (Saccharomyces cerevisiae [35]): 0.98 µg/mL (≈ 3.96 µM) | MIC (Aspergillus fumigatus [36]): > 31.3 µg/mL
